Our source for the folding enthalpy and Tm values is the array DNA melting data of Ke et al. (doi:10.1101/2024.01.08.574731).

The nature of series [1]: folding enthalpy; higher = less favourable; fluorescence melt of hairpins on a sequencing array, two-state fit. The settings on record: sodium 0.088 M. An outline of the steps:
(§1)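 Folding enthalpy and melting temperature were estimated with bootstrapped two-state fits and combined across four replicates by inverse-variance weighting, with fitted temperatures raised by 9.35 °C to match UV melts. The data were Cy3 fluorescence of library hairpins, with annealed Cy3 and quencher oligos, on a sequenced MiSeq flow cell in 50 mM Na-HEPES pH 8.0, 25 mM NaCl, imaged in 2.5 °C steps up to 60 °C and normalised to pre-quench Cy3 and control constructs.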

The nature of series [2]: melting temperature; fluorescence melt of hairpins on a sequencing array, two-state fit, raised by 9.35 °C to match UV melts. The settings on record: sodium 0.088 M. In short, it runs like this: as §1

GATCAACGCATTGATC ((((((....)))))): the folding enthalpy in series [1] is -34.6 kcal/mol. The Tm in series [2] was 46.2 °C.
On to GATCAACGCTTGATC ((((((...)))))), for which, in series [1], the folding enthalpy is -31.4 kcal/mol. Besides, in series [2], the Tm was 42 °C.
On to GATCAACTACTTGATC ((((((....)))))), for which the folding enthalpy in series [1] is -32.5 kcal/mol. Also, the Tm in series [2] turned out to be 41.8 °C.
The matching figures for GATCAACTATTGATC ((((((...)))))): -30.4 kcal/mol and 41 °C.
The matching figures for GATCAACTCATTGATC ((((((....)))))): -33.8 kcal/mol and 44.6 °C.
GATCAAGAACTTGATC ((((((....)))))): in series [1], the folding enthalpy is -38.4 kcal/mol. In series [2], the Tm is 49.2 °C.
On the same counts, the results for GATCAAGAAGTTGATC ((((((....)))))) are -28.2 kcal/mol and 43.9 °C.
On the same counts, the results for GATCAAGACCTTGATC ((((((....)))))) are -40.2 kcal/mol and 50.1 °C.
On to GATCAAGAGCTTGATC ((((((....)))))), for which the folding enthalpy in series [1] was -38.2 kcal/mol. For the same sequence, the Tm in series [2] stood at 42.2 °C.
GATCAAGATCTTGATC ((((((....)))))): in series [1], the folding enthalpy is -47.1 kcal/mol. Moreover, the Tm in series [2] is 49.9 °C.
Take GATCAAGCACTTGATC ((((((....)))))): the folding enthalpy in series [1] is -38.4 kcal/mol. Also, the Tm in series [2] stood at 50.4 °C.
The matching figures for GATCAAGCGTTGATC ((((((...)))))): -29.6 kcal/mol and 40.2 °C.
On the same counts, the results for GATCAAGCTATTGATC ((((((....)))))) are -40.8 kcal/mol and 50.2 °C.
The matching figures for GATCAAGGAAACCTGATC (((((.(....).))))): -29.1 kcal/mol and 35.6 °C.
On to GATCAAGGAGTTGATC ((((((....)))))), for which the folding enthalpy in series [1] is -29.5 kcal/mol. In addition, in series [2], the Tm turned out to be 45.3 °C.
On the same counts, the results for GATCAAGGCATTGATC ((((((....)))))) are -34.5 kcal/mol and 50.5 °C.
On the same counts, the results for GATCAAGGCTTGATC ((((((...)))))) are -49.3 kcal/mol and 47.8 °C.
The matching figures for GATCAAGGGTTTGATC ((((((....)))))): -26.2 kcal/mol and 43 °C.
Take GATCAAGTATTTGATC ((((((....)))))): in series [1], the folding enthalpy is -37.8 kcal/mol. Besides, the Tm in series [2] is 50.3 °C.
Regarding GATCAATGAATTGATC ((((((....)))))), the folding enthalpy in series [1] is -34.6 kcal/mol. The Tm in series [2] came out at 46.3 °C.
On the same counts, the results for GATCAATGGATTGATC ((((((....)))))) are -28.3 kcal/mol and 45.2 °C.
The matching figures for GATCAATGTCTTGATC ((((((....)))))): -27.9 kcal/mol and 43.5 °C.
For GATCAATTGATTGATC ((((((....)))))), the folding enthalpy in series [1] was -36.5 kcal/mol. Moreover, the Tm in series [2] is 47.2 °C.
GATCAATTGGTTGATC ((((((....)))))): in series [1], the folding enthalpy is -40.5 kcal/mol. Moreover, the Tm in series [2] is 45.8 °C.
For the sequence GATCAATTGTTGATC ((((((...)))))), in series [1], the folding enthalpy was -30.6 kcal/mol. Besides, in series [2], the Tm amounted to 41.5 °C.
On to GATCAATTTTTGATC ((((((...)))))), for which, in series [1], the folding enthalpy was -33.6 kcal/mol. Moreover, the Tm in series [2] was found to be 45.9 °C.
With GATCACAAAAGTGATC ((((((....)))))), the folding enthalpy in series [1] was -36.8 kcal/mol. Also, the Tm in series [2] was 54.7 °C.
Turning to GATCACAACAGTGATC ((((((....)))))), the folding enthalpy in series [1] is -41.7 kcal/mol. Moreover, the Tm in series [2] is 58.7 °C.
On the same counts, the results for GATCACAACGGTGATC ((((((....)))))) are -38.7 kcal/mol and 56 °C.
Consider GATCACACAAGTGATC ((((((....)))))), for which the folding enthalpy in series [1] is -42.4 kcal/mol. The Tm in series [2] worked out at 56.2 °C.
As for GATCACACCCGTGATC ((((((....)))))), the folding enthalpy in series [1] was -35.2 kcal/mol. In addition, in series [2], the Tm was 57.8 °C.
On to GATCACACTGTGATC ((((((...)))))), for which the folding enthalpy in series [1] is -41.8 kcal/mol. Also, in series [2], the Tm is 55.6 °C.
In the case of GATCACAGAGGTGATC ((((((....)))))), the folding enthalpy in series [1] is -27.4 kcal/mol. The Tm in series [2] was determined as 55.9 °C.
For GATCACAGAGTGATC ((((((...)))))), the folding enthalpy in series [1] is -35 kcal/mol. Further, the Tm in series [2] came to 60.8 °C.
GATCACAGCGGTGATC ((((((....)))))): in series [1], the folding enthalpy is -29.1 kcal/mol. In series [2], the Tm came to 56.3 °C.
With GATCACAGGGGTGATC ((((((....)))))), in series [1], the folding enthalpy is -33.6 kcal/mol. In series [2], the Tm worked out at 56.2 °C.
On the same counts, the results for GATCACAGTCGTGATC ((((((....)))))) are -44.9 kcal/mol and 56.2 °C.
The matching figures for GATCACATGAGTGATC ((((((....)))))): -42.1 kcal/mol and 55.7 °C.
As to GATCACATTCGTGATC ((((((....)))))), the folding enthalpy in series [1] is -39.2 kcal/mol. For the same sequence, the Tm in series [2] turned out to be 59.4 °C.
On the same counts, the results for GATCACATTGGTGATC ((((((....)))))) are -40.1 kcal/mol and 56.7 °C.
On the same counts, the results for GATCACCAGCGTGATC ((((((....)))))) are -43.3 kcal/mol and 53.8 °C.
Regarding GATCACCCAAGTGATC ((((((....)))))), the folding enthalpy in series [1] was -46.8 kcal/mol. The Tm in series [2] came to 55.7 °C.
The matching figures for GATCACCCCCGTGATC ((((((....)))))): -36 kcal/mol and 55 °C.
Take GATCACCCCGTGATC ((((((...)))))): the folding enthalpy in series [1] is -43.2 kcal/mol. For the same sequence, the Tm in series [2] came to 57.5 °C.
On to GATCACCCGAAAGGGATC (((..(((....)))))), for which the folding enthalpy in series [1] was -14 kcal/mol. Moreover, the Tm in series [2] was 35.5 °C.
On the same counts, the results for GATCACCCTAGTGATC ((((((....)))))) are -38.9 kcal/mol and 58.9 °C.
Regarding GATCACCCTCGTGATC ((((((....)))))), the folding enthalpy in series [1] was -43.6 kcal/mol. For the same sequence, the Tm in series [2] worked out at 55.8 °C.
On the same counts, the results for GATCACCGCGTGATC ((((((...)))))) are -35.6 kcal/mol and 61.9 °C.
With GATCACCGGGTGATC ((((((...)))))), in series [1], the folding enthalpy is -30.8 kcal/mol. In addition, in series [2], the Tm was 55 °C.
With GATCACCTACGTGATC ((((((....)))))), the folding enthalpy in series [1] is -43 kcal/mol. Further, in series [2], the Tm is 56.6 °C.
On to GATCACCTAGTGATC ((((((...)))))), for which the folding enthalpy in series [1] was -34.8 kcal/mol. For the same sequence, the Tm in series [2] was determined as 58.2 °C.
Regarding GATCACCTCCGTGATC ((((((....)))))), the folding enthalpy in series [1] was -32.5 kcal/mol. Besides, the Tm in series [2] was 55 °C.
For GATCACCTCGGTGATC ((((((....)))))), the folding enthalpy in series [1] is -37.5 kcal/mol. Further, the Tm in series [2] is 65.4 °C.
On the same counts, the results for GATCACCTTGTGATC ((((((...)))))) are -40.9 kcal/mol and 58.8 °C.
The matching figures for GATCACGAAAGTGAAATC ((((((....)))..))): -10.7 kcal/mol and 30.2 °C.
Turning to GATCACGAAAGTGAATC ((((((....))).))), the folding enthalpy in series [1] was -15.8 kcal/mol. The Tm in series [2] stood at 45.6 °C.
For GATCACGAAAGTGACATC ((((((....)))..))), the folding enthalpy in series [1] was -10.1 kcal/mol. Besides, the Tm in series [2] came out at 30 °C.
Regarding GATCACGAAAGTGGATC ((((((....))).))), the folding enthalpy in series [1] was -18.2 kcal/mol. Also, in series [2], the Tm was 46.9 °C.
Consider GATCACGAAAGTGGGATC ((((((....)))..))), for which the folding enthalpy in series [1] is -15.6 kcal/mol. Moreover, the Tm in series [2] worked out at 38 °C.
On the same counts, the results for GATCACGAAGGTGATC ((((((....)))))) are -32.7 kcal/mol and 65.3 °C.
On the same counts, the results for GATCACGAGGTGATC ((((((...)))))) are -33.7 kcal/mol and 57.8 °C.
The matching figures for GATCACGATGGTGATC ((((((....)))))): -36.1 kcal/mol and 58.8 °C.
On to GATCACGCACGTGATC ((((((....)))))), for which, in series [1], the folding enthalpy was -40.5 kcal/mol. Moreover, the Tm in series [2] was found to be 68.9 °C.
The matching figures for GATCACGCATGTGATC ((((((....)))))): -43.1 kcal/mol and 67.3 °C.
As for GATCACGCCGTGATC ((((((...)))))), the folding enthalpy in series [1] was -29.8 kcal/mol. Also, the Tm in series [2] is 63.2 °C.
On to GATCACGCGGTGATC ((((((...)))))), for which the folding enthalpy in series [1] is -40.2 kcal/mol. Moreover, the Tm in series [2] turned out to be 59.2 °C.
The matching figures for GATCACGCTCGTGATC ((((((....)))))): -45.5 kcal/mol and 60.9 °C.
For the sequence GATCACGCTGTGATC ((((((...)))))), the folding enthalpy in series [1] was -39.5 kcal/mol. The Tm in series [2] came to 59.2 °C.
The matching figures for GATCACGGAAACGTAATC (((.(((....))).))): -20.3 kcal/mol and 31.5 °C.
The matching figures for GATCACGGAAACGTGACC (.(((((....))))).): -14.7 kcal/mol and 45.1 °C.
GATCACGGCGGTGATC ((((((....)))))): the folding enthalpy in series [1] was -45.6 kcal/mol. The Tm in series [2] turned out to be 58.8 °C.
On the same counts, the results for GATCACGGGGTGATC ((((((...)))))) are -33.6 kcal/mol and 60.3 °C.
For GATCACGGGTGTGATC ((((((....)))))), the folding enthalpy in series [1] was -36.9 kcal/mol. Besides, in series [2], the Tm stood at 58.8 °C.
On the same counts, the results for GATCACGTACGTGATC ((((((....)))))) are -47.7 kcal/mol and 64 °C.
The matching figures for GATCACGTGTGTGATC ((((((....)))))): -37.3 kcal/mol and 58.9 °C.
The matching figures for GATCACGTTTGTGATC ((((((....)))))): -40.4 kcal/mol and 58.5 °C.
